In ChEMBL document CHEMBL4130454, “Anchimerically Activatable Antiviral ProTides” (ACS Med Chem Lett, 2017):
Activity calls are given as the source filed them. The rule behind the calls is not given here.

Columns and labels:
[1] = Cytotoxicity against African green monkey Vero cells assessed as decrease in cell viability after 72 hrs by neutral red dye uptake assay; assay type: cell-based; conditions: chlorocebus sabaeus
Summary of the method: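 Vero cells were exposed to a range of compound concentrations for 72 h. Viability was read by Neutral Red dye uptake, six replicates.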

dengue virus type 2 [2] = experiment: Antiviral activity against Dengue virus 2 prototype 16681 infected in African green monkey Vero cells assessed as inhibition of viral RNA replication at 100 uM after 72 hrs by qPCR method; assay type: functional, organism-based
Summary of the method: (§1)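 Vero cells infected with DENV-2 (moi = 0.2), then treated with 100 μM compound, alone or together with 100 μM TrpGc (HINT1 inhibitor). After 72 h, supernatant RNA was extracted and viral progeny quantified by DENV-2-specific qPCR. Replication is expressed as percentage of the untreated infected control. Mean of four independent experiments.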

dengue virus type 2 [3] = experiment: Antiviral activity against Dengue virus 2 prototype 16681 infected in Vero cells assessed as inhibition of virus induced cytopathic effect by plaque assay; conditions: prototype 16681, Vero
dengue virus type 2 [4] = experiment: Antiviral activity against Dengue virus 2 prototype 16681 infected in African green monkey Vero cells assessed as inhibition of viral RNA replication at 100 uM after 72 hrs in presence of 100 uM of HINT1 inhibitor […] by qPCR method; assay type: functional, organism-based; summary of the method: as §1
[5] = Drug metabolism assessed as half life for ((2R,3R,4R,5R)-5-(2-amino-6-oxo-1,6-dihydro-9H-purin-9-yl)-3,4-dihydroxy-4-methyltetrahydrofuran-2-yl)methyl hydrogen (2-(1H-indol-3-yl)ethyl)phosphoramidate formation in HEPES buffer at pH 7.4 by RP-HPLC analysis; assay type: physicochemical
Summary of the method: (§2)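 Diester prodrug incubated at 37 °C in 20 mM HEPES buffer, pH 7.4 or pH 2.0. Removal of the 2-(methylthio)ethyl group, giving the monoester phosphoramidate, was followed over time by reversed-phase HPLC. The half-life was derived from the conversion time course.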

[6] = Drug metabolism assessed as half life for ((2R,3R,4R,5R)-5-(2-amino-6-oxo-1,6-dihydro-9H-purin-9-yl)-3,4-dihydroxy-4-methyltetrahydrofuran-2-yl)methyl hydrogen (2-(1H-indol-3-yl)ethyl)phosphoramidate formation in HEPES buffer at pH 2 by RP-HPLC analysis; assay type: physicochemical; summary of the method: as §2
dengue virus type 2 [7] = experiment: Antiviral activity against Dengue virus 2 New Guinea assessed as inhibition of virus induced cytopathic effect by neutral red dye uptake assay; assay type: functional, organism-based

Row | Structure (SMILES) | CC50 at 72 h [1] [µM] | inhibition (dengue virus type 2 [2]) | IC50 (dengue virus type 2 [3]) [µM] | inhibition (dengue virus type 2 [4]) | t1/2 [5] [h] | t1/2 [6] [h] | EC50 (dengue virus type 2 [7]) [µM]
1 | C[C@@]1(O)[C@H](O)[C@@H](COP(=O)(O)NCCc2c[nH]c3ccccc23)O[C@H]1n1cnc2c(=O)[nH]c(N)nc21 | > 200 | Active | 6.84 | inactive | – | – | –
2 | CSCCOP(=O)(NCCc1c[nH]c2ccccc12)OC[C@H]1O[C@@H](n2cnc3c(=O)[nH]c(N)nc32)[C@](C)(O)[C@@H]1O (some centres undefined) | > 200 | Active | 1.59 | inactive | 4.5 | 3.78 | –
3 | C[C@@]1(O)[C@H](O)[C@@H](CO)O[C@H]1n1cnc2c(N)ncnc21 | – | – | – | – | – | – | 4
4 | C[C@@]1(O)[C@H](O)[C@@H](CO)O[C@H]1n1cnc2c(=O)[nH]c(N)nc21 [2'-B-METHYL-GUANOSINE] | > 200 | – | 8.14 | – | – | – | 13.6
